SMILES strings stand for the structures. The source made the active and inactive calls. The rule behind the calls is not given here.

The test system of this assay is Mus musculus. As to the kind of experiment: Antiinflammatory activity in zymosan-induced C57BL/6 mouse pleurisy model assessed as reduction in neutrophil influx in thoracic cavity at 10 to 50 mg/kg, po administered 1 hr prior to zymosan challenge measured after 4 hrs using Grunwald-Giemsa-stained cytospin smear by light microscopy. In kind it is functional, organism-based. A digest of the protocol: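 Oral pretreatment 1 h before intrathoracic zymosan (100 μg/cavity in 100 μL saline). Cavities washed at 4 h with 1 mL PBS/10 mM EDTA. Total leukocytes counted on a particle counter, differentials from May-Grünwald-Giemsa cytospins (×10^6/cavity). Supernatant after 400g 10 min assayed for total protein by Bradford.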

Take `COC(=O)c1cc(O)c(O)c(O)c1` [GALLIC ACID METHYL ESTER]: the outcome was Active.

These data come from ChEMBL document CHEMBL3853307, “Anti-inflammatory Effect of Methyl Gallate on Experimental Arthritis: Inhibition of Neutrophil Recruitment, Production of Inflammatory Mediators, and Activation of Macrophages” (J Nat Prod, 2016).
